Tested on: U2OS
Assay: Multiplex assay against U2OS
Type: toxicity, cell-based
Conditions: human
Outline: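 Imaging took place on a CQ1 microscope at 37°C and 5% CO2 once compound had been added to live cells stained at seeding with Hoechst33342, BioTracker Green Microtubule Cytoskeleton Dye, MitoTracker Red and Annexin V Alexa Fluor 680. CellPathfinder machine-learning gating classed cells as Hoechst high-intensity objects or normal cells, classed normal cells as having healthy, pyknosed or fragmented nuclei, and classed pyknosed cells as mitotic or apoptotic. Tubulin, mitochondrial-mass and membrane-permeability phenotypes are per cents of the healthy-nucleus cells.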

[1] = 12 h, 1 µM, compound concentration 1 uM, replicate 1
[2] = 12 h, 1 µM, compound concentration 1 uM, replicate 2
[3] = 12 h, 10 µM, compound concentration 10 uM, replicate 1
[4] = 12 h, 10 µM, compound concentration 10 uM, replicate 2
[5] = 24 h, 1 µM, compound concentration 1 uM, replicate 1
[6] = 24 h, 1 µM, compound concentration 1 uM, replicate 2
[7] = 24 h, 10 µM, compound concentration 10 uM, replicate 1
[8] = 24 h, 10 µM, compound concentration 10 uM, replicate 2
[9] = 48 h, 1 µM, compound concentration 1 uM, replicate 1
[10] = 48 h, 1 µM, compound concentration 1 uM, replicate 2
[11] = 48 h, 10 µM, compound concentration 10 uM, replicate 1
[12] = 48 h, 10 µM, compound concentration 10 uM, replicate 2

## c1cc(OCCCN2CCCCC2)ccc1CN1CCCCC1 [JNJ-5207852]
[1]
  Population Apoptotic (%): 76%
  Population Fragmented Nuclei (%): 29%
  Population Healthy Nuclei (%): 65%
  Population Hoechst High Intensity Objects (%): 2%
  Population Membrane Permeable-Phenotype (%): 5%
  Population Mitochondria Different-Phenotype (%): 3%
  Population Mitotic Cells (%): 23%
  Population Normal (%): 97%
  Population Pyknosed Nuclei (%): 5%
  Population Tubulin-Different-Phenotype (%): 3%
  Total Cell Count: 253
[2]
  Population Apoptotic (%): 58%
  Population Fragmented Nuclei (%): 25%
  Population Healthy Nuclei (%): 62%
  Population Hoechst High Intensity Objects (%): 0%
  Population Membrane Permeable-Phenotype (%): 7%
  Population Mitotic Cells (%): 41%
  Population Normal (%): 99%
  Population Pyknosed Nuclei (%): 11%
  Total Cell Count: 106
[3]
  Population Apoptotic (%): 73%
  Population Fragmented Nuclei (%): 34%
  Population Healthy Nuclei (%): 57%
  Population Hoechst High Intensity Objects (%): 2%
  Population Membrane Permeable-Phenotype (%): 5%
  Population Mitochondria Different-Phenotype (%): 3%
  Population Mitotic Cells (%): 26%
  Population Normal (%): 97%
  Population Pyknosed Nuclei (%): 8%
  Population Tubulin-Different-Phenotype (%): 3%
  Total Cell Count: 228
[4]
  Population Apoptotic (%): 85%
  Population Fragmented Nuclei (%): 13%
  Population Healthy Nuclei (%): 80%
  Population Hoechst High Intensity Objects (%): 4%
  Population Membrane Permeable-Phenotype (%): 7%
  Population Mitochondria Different-Phenotype (%): 9%
  Population Mitotic Cells (%): 14%
  Population Normal (%): 95%
  Population Pyknosed Nuclei (%): 6%
  Population Tubulin-Different-Phenotype (%): 6%
  Total Cell Count: 120
[5]
  Population Apoptotic (%): 84%
  Population Fragmented Nuclei (%): 25%
  Population Healthy Nuclei (%): 65%
  Population Hoechst High Intensity Objects (%): 1%
  Population Membrane Permeable-Phenotype (%): 3%
  Population Mitochondria Different-Phenotype (%): 2%
  Population Mitotic Cells (%): 16%
  Population Normal (%): 98%
  Population Pyknosed Nuclei (%): 8%
  Population Tubulin-Different-Phenotype (%): 2%
  Total Cell Count: 287
[6]
  Population Apoptotic (%): 66%
  Population Fragmented Nuclei (%): 21%
  Population Healthy Nuclei (%): 68%
  Population Hoechst High Intensity Objects (%): 0%
  Population Membrane Permeable-Phenotype (%): 4%
  Population Mitotic Cells (%): 33%
  Population Normal (%): 100%
  Population Pyknosed Nuclei (%): 10%
  Population Tubulin-Different-Phenotype (%): 4%
  Total Cell Count: 119
[7]
  Population Apoptotic (%): 82%
  Population Fragmented Nuclei (%): 28%
  Population Healthy Nuclei (%): 62%
  Population Hoechst High Intensity Objects (%): 1%
  Population Membrane Permeable-Phenotype (%): 4%
  Population Mitochondria Different-Phenotype (%): 3%
  Population Mitotic Cells (%): 17%
  Population Normal (%): 98%
  Population Pyknosed Nuclei (%): 8%
  Population Tubulin-Different-Phenotype (%): 3%
  Total Cell Count: 271
[8]
  Population Apoptotic (%): 84%
  Population Fragmented Nuclei (%): 10%
  Population Healthy Nuclei (%): 80%
  Population Membrane Permeable-Phenotype (%): 8%
  Population Mitochondria Different-Phenotype (%): 5%
  Population Mitotic Cells (%): 15%
  Population Tubulin-Different-Phenotype (%): 8%
  Total Cell Count: 157
[9]
  Population Apoptotic (%): 82%
  Population Fragmented Nuclei (%): 21%
  Population Healthy Nuclei (%): 69%
  Population Hoechst High Intensity Objects (%): 2%
  Population Membrane Permeable-Phenotype (%): 4%
  Population Mitochondria Different-Phenotype (%): 2%
  Population Mitotic Cells (%): 17%
  Population Normal (%): 97%
  Population Pyknosed Nuclei (%): 8%
  Population Tubulin-Different-Phenotype (%): 4%
  Total Cell Count: 400
[10]
  Population Apoptotic (%): 76%
  Population Fragmented Nuclei (%): 19%
  Population Healthy Nuclei (%): 71%
  Population Hoechst High Intensity Objects (%): 3%
  Population Membrane Permeable-Phenotype (%): 9%
  Population Mitochondria Different-Phenotype (%): 4%
  Population Mitotic Cells (%): 23%
  Population Normal (%): 96%
  Population Tubulin-Different-Phenotype (%): 3%
  Total Cell Count: 152
[11]
  Population Apoptotic (%): 86%
  Population Fragmented Nuclei (%): 22%
  Population Healthy Nuclei (%): 70%
  Population Hoechst High Intensity Objects (%): 2%
  Population Membrane Permeable-Phenotype (%): 7%
  Population Mitochondria Different-Phenotype (%): 3%
  Population Mitotic Cells (%): 13%
  Population Normal (%): 97%
  Population Pyknosed Nuclei (%): 6%
  Population Tubulin-Different-Phenotype (%): 5%
  Total Cell Count: 345
[12]
  Population Apoptotic (%): 93%
  Population Fragmented Nuclei (%): 14%
  Population Healthy Nuclei (%): 78%
  Population Hoechst High Intensity Objects (%): 1%
  Population Membrane Permeable-Phenotype (%): 6%
  Population Mitochondria Different-Phenotype (%): 2%
  Population Mitotic Cells (%): 6%
  Population Normal (%): 98%
  Population Tubulin-Different-Phenotype (%): 4%
  Total Cell Count: 245

From ChEMBL document CHEMBL5058577, “EUbOPEN Chemogenomics Library 2 (Multiplex)” (2022)
